From PubChem
SENP1 inh – human SENP1 catalytic domain inhibitors, primary screen, biochemical, FRET, uHTS; Sentrin-specific protease 1 (Homo sapiens), Q9P0U3; recombinant SENP1 catalytic domain, CyPet-SUMO1-YPet FRET cleavage; inhibition, % at 10 µM; 360,000 compounds, 0.21% hits; AID 624204, 2012;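 active = inhibition at least 30% at 10 µM, raw YFP signal under a set limit, fluorescence ratio 0.5 to 1.5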;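 also: 0% = enzyme with DMSO and 100% = no enzyme wells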
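System: Recombinant human SENP1 catalytic domain, His6-tagged | Incubation: Enzyme reaction for 50 min at room temperature, dark | Medium: Tris pH 8 with BME, BSA, NP40 and catalase | Also added: 25 nM SUMO1 FRET substrate | Compound: 10 µM single point, 0.5% DMSO | Measured by: FRET fluorescence in CFP and YFP emission channels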
CendR NRP1 mod – modulators of CendR peptide binding to NRP-1, primary screen, biochemical, fluorescence polarization, uHTS | Neuropilin-1 (Homo sapiens), O14786 | FAM-RPARPAR peptide binding to NRP-1 | inhibition, % at 25 µM | 360,000 compounds, 0.85% hits | AID 602438, 2012;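 active = inhibition or corrected inhibition above about 18%, plus a signal ratio from 0.5 to 1.5, limit read from the data, passing the limit was not always enough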
Target sequence (O14786 whole entry, looked up): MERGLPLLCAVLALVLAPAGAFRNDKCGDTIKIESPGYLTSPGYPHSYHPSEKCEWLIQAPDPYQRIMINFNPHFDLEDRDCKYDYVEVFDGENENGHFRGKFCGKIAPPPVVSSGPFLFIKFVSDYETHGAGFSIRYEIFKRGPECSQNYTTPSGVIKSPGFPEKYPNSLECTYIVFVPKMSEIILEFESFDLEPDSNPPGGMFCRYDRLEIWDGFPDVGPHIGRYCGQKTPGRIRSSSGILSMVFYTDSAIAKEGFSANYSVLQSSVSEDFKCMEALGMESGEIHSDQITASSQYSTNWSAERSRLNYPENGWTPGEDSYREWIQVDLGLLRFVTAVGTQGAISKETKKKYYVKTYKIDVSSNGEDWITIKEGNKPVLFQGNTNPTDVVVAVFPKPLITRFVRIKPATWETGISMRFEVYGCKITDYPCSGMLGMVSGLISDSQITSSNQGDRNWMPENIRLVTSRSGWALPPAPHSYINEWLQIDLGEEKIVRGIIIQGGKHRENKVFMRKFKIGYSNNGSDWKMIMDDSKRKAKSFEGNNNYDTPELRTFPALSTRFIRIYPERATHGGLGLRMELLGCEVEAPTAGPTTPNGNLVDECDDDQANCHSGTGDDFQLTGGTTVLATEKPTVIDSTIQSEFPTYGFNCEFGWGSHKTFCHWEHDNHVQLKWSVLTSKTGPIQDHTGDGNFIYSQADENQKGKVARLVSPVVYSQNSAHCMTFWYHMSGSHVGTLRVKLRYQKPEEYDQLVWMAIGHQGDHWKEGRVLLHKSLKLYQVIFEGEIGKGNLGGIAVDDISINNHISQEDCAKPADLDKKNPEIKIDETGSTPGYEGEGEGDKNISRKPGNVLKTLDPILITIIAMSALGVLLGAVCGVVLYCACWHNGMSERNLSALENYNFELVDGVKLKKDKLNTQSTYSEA
SENP8 block-1 – human SENP8 protease inhibitors, primary screen, biochemical, fluorescence, Nedd8 protein substrate, uHTS; Sentrin-specific protease 8 (Homo sapiens), Q96LD8; recombinant SENP8; inhibition, % at 20 µM; 360,000 compounds, 0.64% hits; AID 602440, 2012; in the data active = inhibition mostly above about 40%, no sharp cut-off; inactive = mostly below about 27%
SENP7 inh – SENP7 protease inhibitors, primary screen, biochemical, luminescence, uHTS. 330,000 compounds, 1.5% hits. recombinant SENP7, Z-RLRGG-aminoluciferin luminescence, 40 min. inhibition, % at 5 µM. AID 434973, 2010. Sentrin-specific protease 7 (Homo sapiens), Q9BQF6;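 active = inhibition above about 50% at the single test dose, limit read from the data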;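 also: plate controls were DMSO with enzyme for no effect and no enzyme buffer wells for full effect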
SENP6 block – SENP6 protease inhibitors, primary screen, biochemical, luminescence, uHTS; AID 2599, 2010; inhibition, % at 10 µM; Recombinant SENP6 catalytic domain, aminoluciferin luminescence; 330,000 compounds, 1.8% hits;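 active = inhibition above about 50% at the single tested dose, limit read from the data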;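 also: plate controls were DMSO wells with enzyme for no effect and DMSO wells lacking enzyme for full effect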
SENP8 block-2 – SENP8 protease inhibitors, primary screen, biochemical, luminescence. inhibition, % at 10 µM. 330,000 compounds, 1.2% hits. purified SENP8, Z-RLRGG-aminoluciferin cleavage. Sentrin-specific protease 8 (Homo sapiens), Q96LD8; in the data active = inhibition above about 50%
Numbers without * were called inactive; . = not tested or not shown. Shown are actives, neighbours in structure and some others; about 3.3% of the full set was active somewhere.

SMILES	SENP1 inh	CendR NRP1 mod	SENP8 block-1	SENP7 inh	SENP6 block	SENP8 block-2
COc1ccccc1CN1CCNC(=O)C1CC(=O)NC1CCCCCC1 (stereo unspecified)	-13.8	26.5*	-29.6	8.9	12.5	4.4
CC1=C(C(=O)N(C(C)C)C(C)C)CC(CC(=O)NC2CC2)C(=O)N1CCC1=CCCCC1 (stereo unspecified)	-1.4	10.2	9.9	.	.	.
O=C(COc1ccccc1)Nc1ccc(Cl)cn1	0.8	9.5	8.2	6.0	0.1	-13.4
O=C(c1ccc(-c2ccccc2Cl)s1)N1CCOCC1	1.7	34.6*	10.5	14.7	4.5	-6.3
CCN(CC)CCn1c(NCc2cccc(OC)c2OC)nc2ccccc21	0.4	21.2*	17.3	2.8	-23.9	-2.2
CCOc1ccc(-n2c(Cc3cc(=O)[nH]c(=O)[nH]3)nnc2SC(C)C)cc1	4.2	38.4*	2.3	-6.8	-11.6	-5.5
Cc1nc2ccc(C(=O)N3c4ccccc4N=C(c4ccc(C(F)(F)F)cc4)C3C(=O)NC(C)(C)C)cc2[nH]1 (stereo unspecified)	18.4	-10.4	-249.2	.	.	.
O=C(CCCn1cnc([N+](=O)[O-])n1)Nc1cccc(Cl)c1Cl	1.4	31.3*	18.1	9.0	2.5	0.1
Cc1ccc(NC(=O)c2ccc3c(c2)OCCO3)cc1S(=O)(=O)Nc1cccc(Cl)c1	-0.8	37.3*	3.1	8.0	4.5	0.3
O=C(CCCNC(=O)/C(=C\c1ccc(F)cc1)NC(=O)c1ccccc1)OCc1ccccc1	0.3	30.7*	11.5	-2.0	-4.6	1.3
O=[N+]([O-])c1ccc(Nc2nc(NC3CCCCC3)nc(N3CCCC3)n2)cc1	0.6	39.2*	5.8	-0.1	-10.2	4.8
CN=c1scc(-c2ccccc2F)n1/N=C/c1ccc(O)c(O)c1O	11.6	-7.1	43.3*	.	.	.
CC(=O)Nc1ccc(C(=O)N2CCCCC2c2cc(C(=O)Nc3ccccc3Cl)no2)cc1 (stereo unspecified)	0.8	24.2*	6.8	.	.	.
Cc1cccc(Oc2sc(C(=O)c3ccccc3)c(N)c2C#N)c1	-4.3	30.8*	-0.7	-14.5	-10.7	-11.3
CN(C)c1ccc(CNC(=O)/C=C/[C@H]2O[C@@H](n3cnc4c(NC(=O)c5ccccc5)ncnc43)[C@H](O)[C@@H]2O)cc1	0.1	3.8	18.3	.	.	.
O=C(NCCN1CCCCCC1)C1CCN(S(=O)(=O)N2CCOCC2)CC1	-6.6	22.6*	25.2	4.9	-2.8	6.3
CCCCNC(=O)c1nc(C2CCN(S(=O)(=O)c3ccc(OC(F)(F)F)cc3)CC2)oc1-c1ccccc1	2.8	12.0	13.3	.	.	.
Clc1cccc(CNc2ccn3nc(-c4cccc(OCc5ccccc5)c4)cc3n2)c1	-0.7	-0.2	-488.7	.	.	.
O=C(CSCc1ccccc1Br)NNC(=S)NCc1ccco1	-0.2	21.1*	-2.2	-1.8	-6.9	1.0
CCc1ccc(C(=O)COC(=O)c2cccs2)cc1	2.3	2.0	24.2	96.8*	4.1	90.9*
Cc1nnc(Cc2ccccc2)c2n[nH]c(C)c12	-0.1	-2.3	12.8	.	.	.
COC(=O)[C@]12CCCCC=C1N(Cc1cccc3ccccc13)C(=O)[C@H](CC(=O)N1CCCCC1)C2	2.4	4.9	9.9	.	.	.
COc1ccccc1NC(=S)N1CCCc2ccccc21	-0.6	6.9	13.9	0.8	17.7	0.0
Cc1cc(C)cc(Cn2cc(CN3CC(N4CCCCC4)CS3(=O)=O)nn2)c1 (stereo unspecified)	1.0	2.5	3.5	.	.	.
C=C1CCN([C@@H](CC(C)C)C(=O)NCCC(C)C)S(=O)(=O)c2ccccc21	1.6	23.7*	-3.6	-19.4	-9.4	-10.9
SMILES	SENP1 inh	CendR NRP1 mod	SENP8 block-1	SENP7 inh	SENP6 block	SENP8 block-2
CC(=O)C(C(C)=O)c1c(Cl)c(O)c(O)c2c(C(=O)c3ccccc3)coc12	3.9	12.4	29.2	-6.5	-27.9	-10.3
Nc1nc(-c2ccc(Br)s2)c(Br)s1	0.6	29.7*	18.4	0.8	2.3	-11.1
COc1cccc(/C=C/C(=O)OCC(=O)c2ccc(Br)cc2)c1	0.6	18.4*	-31.1	.	.	.
COc1ccc(-c2ccc(C(=O)NCc3ccc(N4CCN(C)CC4)cc3)c3occc23)c(C)c1	1.1	-6.4	20.3	.	.	.
COc1cc[n+]([O-])cc1[N+](=O)[O-]	1.3	12.3	17.2	.	.	.
COc1ccc(CNC(=O)CCNS(=O)(=O)c2ccc(Cl)cc2)cc1	2.2	28.5*	4.8	6.3	-12.6	5.0
Cc1ccsc1/C=N/n1cnnc1	-0.3	6.7	11.4	-2.6	-36.0	-7.7
COc1cc(C(=O)COC(=O)c2ccncc2)cc(OC)c1OC	-2.1	13.6	-7.0	-7.9	-10.6	-13.4
O=C(Nc1sc2c(c1C(=O)O)CCCC2)c1ccc(Cl)cc1	1.6	-26.2	-119.7	37.4	89.1*	78.0*
C#Cc1cccc(NC(=O)c2ccc(Cl)cc2Cl)c1	0.1	-17.1	10.8	73.6*	72.9*	61.9*
Nc1ccc2cccc(O)c2c1	-8.8	28.5*	-70.2	.	.	.
Cc1ccc(NC(=O)CS(=O)CC(=O)Nc2cnc3ccccc3c2)cc1Cl (stereo unspecified)	0.9	-3.9	11.4	1.3	6.0	0.8
COCCN1C=C(C(=O)OC)C(c2ccc(OC)c(OC)c2)C(C(=O)OC)=C1	-51.2	-3.5	-281.0	-6.6	0.6	0.7
O=C(Nc1ccc2nccnc2c1)c1cnccn1	4.1	-5.6	-39.2	-1.0	-4.3	-20.6
Cc1cc(C)c(Cn2c(=O)[nH][nH]c2=O)cc1Cn1c(=O)[nH][nH]c1=O	1.4	-1.7	18.2	.	.	.
COC(=O)c1ccc2c(c1)SC1=C(CCCC1=O)N2	42.8*	-19.9	-55.1	2.4	-25.7	-3.4
Nc1[nH]c2cc([N+](=O)[O-])ccc2c1-c1ccccn1	-0.3	-237.4	17.9	-14.2	-25.7	-4.7
CCOC(=O)C1=C(C)N(C)C(=O)NC1c1cc2c(cc1Br)OCO2 (stereo unspecified)	3.8	21.2*	16.0	-6.6	-16.7	-10.6
